Experimental data published in ChEMBL document CHEMBL3352635 (Bioorg Med Chem Lett, 2014).
Values belong to the molecule of their own block, whether it stands above or below them.

Experiments:
[1] = Metabolic stability in simulated gastric fluid assessed as compound remaining at pH 1.2 after 180 mins by HPLC analysis; type: ADME; settings: read-out: Stability
Summary of the method: (§1)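 Compounds incubated at 37 °C in simulated gastric fluid (pH 1.2), simulated intestinal fluid (pH 6.8) or 100% human plasma for up to 180 min. […] Half-life estimated from the decay.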

[2] = Half life in simulated gastric fluid at pH 1.2 by HPLC analysis; type: ADME; summary of the method: as §1
[3] = Metabolic stability in simulated gastric fluid assessed as compound remaining at pH 1.2 measured immediately by HPLC analysis; type: ADME; settings: read-out: Stability; summary of the method: as §1
[4] = Metabolic stability in simulated gastric fluid assessed as compound remaining at pH 1.2 after 5 mins by HPLC analysis; type: ADME; settings: read-out: Stability; summary of the method: as §1
[5] = Metabolic stability in simulated gastric fluid assessed as compound remaining at pH 1.2 after 10 mins by HPLC analysis; type: ADME; settings: read-out: Stability; summary of the method: as §1
[6] = Metabolic stability in simulated gastric fluid assessed as compound remaining at pH 1.2 after 15 mins by HPLC analysis; type: ADME; settings: read-out: Stability; summary of the method: as §1
[7] = Metabolic stability in simulated gastric fluid assessed as compound remaining at pH 1.2 after 30 mins by HPLC analysis; type: ADME; settings: read-out: Stability; summary of the method: as §1
[8] = Metabolic stability in simulated gastric fluid assessed as compound remaining at pH 1.2 after 60 mins by HPLC analysis; type: ADME; settings: read-out: Stability; summary of the method: as §1
[9] = Metabolic stability in simulated gastric fluid assessed as compound remaining at pH 1.2 after 120 mins by HPLC analysis; type: ADME; settings: read-out: Stability; summary of the method: as §1
[10] = AUC in Sprague-Dawley rat at 44.83 mg/kg, po; type: ADME, organism-based; set-up: dose 44.83 mg/kg, route oral; settings: plasma
Summary of the method: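 Plasma parent-drug concentration followed over time up to 8 h. AUC in µg*h/mL from the concentration–time profile. Cmax and Tmax taken from the profile.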

in vivo [11] = settings: Sprague-Dawley, rat, po, 10 mg/kg
in vivo [12] = settings: Sprague-Dawley, rat, po, 10 mg/kg; remark: listed apart in the source
in vivo [13] = settings: Sprague-Dawley, rat, plasma, po, 10 mg/kg
in vivo [14] = settings: Sprague-Dawley, rat, plasma, po, 10 mg/kg; remark: listed apart in the source
in vivo [15] = settings: Sprague-Dawley, rat, plasma, po, 10 mg/kg; remark: listed apart in the source
[16] = Metabolic stability in simulated gastric fluid assessed as chlorambucil level; type: ADME, tissue-based, Stomach; settings: simulated gi fluid
[17] = Metabolic stability in simulated intestinal fluid assessed as compound remaining at pH 6.8 measured immediately by HPLC analysis; type: ADME; settings: read-out: Stability; summary of the method: as §1
[18] = Metabolic stability in simulated intestinal fluid assessed as compound remaining at pH 6.8 after 2 mins by HPLC analysis; type: ADME; settings: read-out: Stability; summary of the method: as §1
[19] = Metabolic stability in simulated intestinal fluid assessed as compound remaining at pH 6.8 after 5 mins by HPLC analysis; type: ADME; settings: read-out: Stability; summary of the method: as §1
[20] = Metabolic stability in simulated intestinal fluid assessed as compound remaining at pH 6.8 after 10 mins by HPLC analysis; type: ADME; settings: read-out: Stability; summary of the method: as §1
[21] = Metabolic stability in simulated intestinal fluid assessed as compound remaining at pH 6.8 after 20 mins by HPLC analysis; type: ADME; settings: read-out: Stability; summary of the method: as §1
[22] = Metabolic stability in simulated intestinal fluid assessed as compound remaining at pH 6.8 after 60 mins by HPLC analysis; type: ADME; settings: read-out: Stability; summary of the method: as §1
[23] = Metabolic stability in simulated intestinal fluid assessed as compound remaining at pH 6.8 after 120 mins by HPLC analysis; type: ADME; settings: read-out: Stability; summary of the method: as §1
[24] = Half life in simulated intestinal fluid at pH 6.8 by HPLC analysis; type: ADME; summary of the method: as §1
[25] = Half life in human plasma by HPLC analysis; type: ADME, cell-free; summary of the method: as §1
[26] = AUC in Wistar rat at 44.83 mg/kg, po; type: ADME, organism-based; set-up: dose 44.83 mg/kg, route oral; settings: plasma
Summary of the method: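 Single oral dosing in Wistar rats to compare […]. Aspirin at 30 mg/kg or the prodrug at 44.83 mg/kg (equimolar to 30 mg/kg aspirin). Plasma aspirin measured over time. AUC in µg*h/mL.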

Rattus norvegicus [27] = assay: Antiinflammatory activity in Sprague-Dawley rat assessed as plasma nitrate/nitrite AUC at 14.94 mg/kg, po by Griess assay (reference value: 371.1 uM.h); type: functional, organism-based; set-up: dose 14.94 mg/kg
Summary of the method: (§2)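 Sprague–Dawley rats given compounds orally, with vehicle-dosed controls. […] Plasma nitrate/nitrite (NOx) measured by the Griess method as an indirect measure of NO released, over 8 h (sampling included 1, 2, 4 and 6 h). Plasma nitrate/nitrite AUC in µM*h.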

Rattus norvegicus [28] = assay: Antiinflammatory activity in Sprague-Dawley rat assessed as plasma nitrate/nitrite at 14.94 mg/kg, po up to 8 hrs; type: functional; summary of the method: as §2
Rattus norvegicus [29] = assay: Toxicity in rat assessed as gastric lesion and ulcer area at 298.8 mg/kg, po after 5 hrs; type: organism-based, Stomach; set-up: dose 298.8 mg/kg, route oral; settings: in vivo
Rattus norvegicus [30] = assay: Antiplatelet activity in Sprague-Dawley rat assessed as inhibition of TXB2 formation at 44.82 mg/kg, po od after 7 days by EIA relative to vehicle-treated control; type: functional; settings: 168 h
Summary of the method: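 Sprague–Dawley rats dosed orally once daily for 7 days with aspirin 30 mg/kg or prodrug 44.82 mg/kg (equimolar), with vehicle 1 ml/kg as control. Serum TXB2 levels estimated. Inhibition expressed as % reduction versus vehicle.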

[31] = Stability of the compound assessed as compound remaining at RT measured immediately; type: physicochemical; settings: read-out: Stability
Summary of the method: (§3)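 Solid-state storage stability at room temperature and at 50 °C, followed for up to 1 month (25 days for one compound). Remaining compound measured, along with the amounts of parent drug and salicylic acid generated.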

[32] = Stability of the compound assessed as compound remaining at RT after 3 days; type: physicochemical; settings: read-out: Stability
[33] = Stability of the compound assessed as compound remaining at RT after 18 days; type: physicochemical; settings: read-out: Stability
[34] = Stability of the compound assessed as compound remaining at RT after 1 month; type: physicochemical; settings: read-out: Stability; summary of the method: as §3
[35] = Stability of the compound assessed as compound remaining at 50 degC measured immediately; type: physicochemical; settings: read-out: Stability; summary of the method: as §3
[36] = Stability of the compound assessed as compound remaining at 50 degC after 2 days; type: physicochemical; settings: read-out: Stability
[37] = Stability of the compound assessed as compound remaining at 50 degC after 5 days; type: physicochemical; settings: read-out: Stability; summary of the method: as §3
[38] = Stability of the compound assessed as compound remaining at 50 degC after 1 month; type: physicochemical; settings: read-out: Stability; summary of the method: as §3
[39] = Metabolic stability in simulated gastric fluid assessed as compound remaining at pH 1.2 after 2 mins by HPLC analysis; type: ADME; settings: read-out: Stability; summary of the method: as §1
[40] = Metabolic stability in simulated gastric fluid assessed as compound remaining at pH 1.2 after 20 mins by HPLC analysis; type: ADME; settings: read-out: Stability; summary of the method: as §1
[41] = Metabolic stability in simulated gastric fluid assessed as compound remaining at pH 1.2 after 40 mins by HPLC analysis; type: ADME; settings: read-out: Stability; summary of the method: as §1

Structure (SMILES): CCCC(OC(=O)[C@@H](C)c1ccc2cc(OC)ccc2c1)O[N+](=O)[O-] (some centres not stated)
- remaining at 3 h [1]: 39%
- half-life [2]: < 180 min
- remaining at 0 min [3]: 100%
- remaining at 5 min [4]: 96%
- remaining at 10 min [5]: 94%
- remaining at 0.25 h [6]: 83%
- remaining at 0.5 h [7]: 83%
- remaining at 1 h [8]: 75%
- remaining at 2 h [9]: 58%

Structure (SMILES): COc1ccc2cc([C@H](C)C(=O)O)ccc2c1 [NAPROXEN]
- Tmax (in vivo [11]): 15 min
- Cmax at 0.25 h (in vivo [12]): 55000 ng/mL
- Cmax at 2 h (in vivo [13]): > 30000 ng/mL
- Cmax at 4 h (in vivo [14]): > 20000 ng/mL
- Cmax at 8 h (in vivo [15]): < 15000 ng/mL

Structure (SMILES): CC(OC(=O)CCCc1ccc(N(CCCl)CCCl)cc1)O[N+](=O)[O-] (configuration not stated)
- t1/2 [16]: < 5 min

Second part, led by results:

- AUC [10]: 73500 ng·h/mL
Structure (SMILES): CCCC(OC(=O)c1ccccc1OC(C)=O)O[N+](=O)[O-] (configuration not stated)

- half-life [2]: < 10 min
- remaining at 0 min [17]: 100%
- remaining at 2 min [18]: 91%
- remaining at 5 min [19]: 82%
- remaining at 10 min [20]: 52%
- remaining at 20 min [21]: 32%
- remaining at 1 h [22]: 4%
- remaining at 2 h [23]: 0%
- half-life [24]: < 15 min
- half-life [25]: < 5 min
- AUC [10]: 89800 ng·h/mL
- AUC [26]: 398000 ng·h/mL
- remaining at 0 days [31]: 99.1%
- remaining at 72 h [32]: 98.9%
- remaining at 432 h [33]: 99%
- remaining at 730.5 h [34]: 98.6%
- remaining at 0 days [35]: 99.1%
- remaining at 48 h [36]: 98.8%
- remaining at 120 h [37]: 98.2%
- remaining at 730.5 h [38]: 88.3%
- remaining at 0 min [3]: 100%
- remaining at 2 min [39]: 78%
- remaining at 5 min [4]: 65%
- remaining at 10 min [5]: 45%
- remaining at 20 min [40]: 14%
- remaining at 40 min [41]: 12%
- remaining at 1 h [8]: 0%
Structure (SMILES): CC(=O)Oc1ccccc1C(=O)OC(C)O[N+](=O)[O-] (configuration not stated)
- AUC (Rattus norvegicus [27]): 1480 µM·h
- Activity (Rattus norvegicus [28]): 180 µM
- Activity (Rattus norvegicus [29]): 1 mm2
- inhibition in vivo at 44.82 mg/kg (Rattus norvegicus [30]): 72.6%
